Experimental data collected from several papers.
Target: Activated CDC42 kinase 1 (TNK2, Homo sapiens, UniProt Q07912)

Structure (SMILES)	test	setting	remaining binding
O=C(NCC1CCOCC1)c1n[nH]cc1NC(=O)c1c(F)cccc1F	binding, competition with immobilised ligand	1 µM	98%
N[C@@H]1CCN(c2nccc(-c3cnn4ncccc34)n2)C1	binding	1 µM	100%
COc1cccc(CNC(=O)c2nc3scc(COCc4ccc(C(=O)O)cc4)c3c(=O)[nH]2)c1	cell-free assay, competition with immobilised ligand	1 µM	89.6%
CNC(=O)[C@@H]1CC[C@@H](n2c(-c3ccc4cnccc4c3)nc3ccc(C(=O)NCc4cccc(C(N)=O)c4)cc32)C1	binding, competition with immobilised ligand	1 µM	100%
CNC(=O)c1ccc(Nc2ncc(C(F)(F)F)c(NCc3nccnc3N(C)S(C)(=O)=O)n2)cc1	cell-free assay, competition with immobilised ligand	0.1 µM	100%
CCN(CC)Cc1cc(Nc2ccnc3cc(Cl)ccc23)ccc1O	cell-free assay, competition with immobilised ligand	10 µM	100%
CCC(=O)N[C@H]1CC[C@@H](C(=O)N(C)c2ccc(-c3nc4ccccc4o3)cc2)C1	cell-free assay, competition with immobilised ligand	1 µM	84%
FC(F)(F)Oc1cccc(-c2cnc3ccc(-c4ccncc4)nn23)c1	binding, competition with immobilised ligand	5 µM	79%
CC(=O)N1CCC(c2ccc(C(=O)NC(=N)N)cc2C(F)(F)F)CC1	cell-free assay, competition with immobilised ligand	1 µM	100%
F[C@@H]1CCN(c2nccc(-c3cnn4ncccc34)n2)C1	binding	1 µM	79%
CNC(=O)c1cc(Oc2ccc(NC(=O)Nc3ccc(Cl)c(C(F)(F)F)c3)cc2)ccn1	cell-free assay, competition with immobilised ligand	10 µM	89%
O=C(c1ccc(Nc2nccc(-c3cc4ccccc4s3)n2)cc1)N1CCC(N2CCCC2)CC1	binding, competition with immobilised ligand	1 µM	62%
CN([C@@H]1CCc2c(CC(=O)O)c3ccccc3n2C1)S(=O)(=O)c1ccc(F)cc1	cell-free assay, competition with immobilised ligand	1 µM	100%
CN1CC[C@H](c2c(O)cc(O)c3c(=O)cc(-c4ccccc4Cl)oc23)[C@H](O)C1	cell-free assay, competition with immobilised ligand	0.1 µM	100%
Cc1nc(Cc2cccc(C(F)(F)F)c2)sc1-c1ccc(C(N)=O)nc1	cell-free assay, competition with immobilised ligand	1 µM	100%
COC(=O)Nc1nc2cc(C(=O)c3ccccc3)ccc2[nH]1	cell-free assay, competition with immobilised ligand	0.1 µM	100%
c1ccc(N2CCN(Cc3nc4ccccc4[nH]3)CC2)nc1	binding, competition with immobilised ligand	1 µM	100%
O=C(c1ccc(Nc2ncc(Cl)c(-c3cc4ccccc4s3)n2)cc1)N1CCC(N2CCCC2)CC1	binding, competition with immobilised ligand	1 µM	54%
Cc1cnn2ncc(-c3ccnc(N(C)C)n3)c2c1	binding	1 µM	100%
COc1cc2ncnc(Nc3ccc(F)c(Cl)c3)c2cc1OCCCN1CCOCC1	cell-free assay, competition with immobilised ligand	10 µM	77%
CN(CCCC(F)(F)F)c1nccc(-c2cnn3ncccc23)n1	binding	1 µM	83%
COc1ncc2cc3ccccc3nc2c1C#N	cell-free assay, competition with immobilised ligand	5 µM	95%
